The text below walks through data of ChEMBL document CHEMBL2321694, “Novel 3-hydroxy vinylboronates influence sphingolipid metabolism, cause apoptosis in Jurkat cells and prevent tumor development in nude mice” (Bioorg Med Chem Lett, 2013).

For one data set, the system named is ARH-77. In words: Cytotoxicity against human ARH77 cells assessed as cell survival after 72 hrs by MTT assay. In kind it is functional, cell-based. The procedure, abridged:
(§1)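 Cells at 1 × 10^6 cells/ml were plated in RPMI 1640 without FCS; adherent lines (HT-29, ARH-77, Melanoma-624) were left overnight to attach first. Compound was added and MTT read after 72 h incubation at 37 °C, 5% CO2; IC50 derived.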
(Tetrazolium assays rely on reduction of a dye to a coloured formazan, in cell work by metabolically active cells.)

The test system of data set [1] is HT-29. Nature of the data set: Cytotoxicity against human HT-29 cells assessed as cell survival after 72 hrs by MTT assay. In kind it is functional, cell-based. The procedure, abridged: as §1
For data set [2], the system named is Jurkat. In words: Cell cycle arrest at human Jurkat cells assessed as accumulation at sub G1 phase at 20 to 50 uM after 24 hrs by propidium iodide staining-based FACS flow cytometric analysis. In kind it is functional. Particulars: 100 uM, in the assay text read “100 uM” for “20 to 50 uM”. The procedure, abridged: (§2)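 Jurkat cells at 1 × 10^6 cells/ml were exposed to compound or vehicle (0.2% DMSO) for 24 h. They were then fixed in cold 70% ethanol, and RNAse (50 μg/ml) and PI were added in PBS. Cell-cycle distribution, including sub-G1, was read by flow cytometry. Data are mean ± s.d., with t test versus naïve control.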
In general terms: Flow cytometry measures light scatter and fluorescence of single cells or particles in a stream.

Data set [3] relates to Jurkat. In words: Induction of apoptosis in human Jurkat cells assessed as increase in apoptotic cells at 100 uM after 24 hrs by annexin V-propidium iodide staining-based FACS flow cytometric analysis (reference value: 11.99%). Format: functional.
Data set [4] concerns HT-29. Nature of the data set: Antitumor activity against human HT-29 cells xenografted in nude mouse assessed as tumor growth inhibition at 50 mg/kg, ip measured up to day 33. On the set-up: dose 50 mg/kg. Format: functional, organism-based. (Xenograft models place foreign cells or tissue in a host animal.)
The nature of data set [5]: Cytotoxicity against human Melanoma-624 cells assessed as cell survival after 72 hrs by MTT assay. In kind it is functional, cell-based. The settings on record: Homo sapiens, 624, 72 h. The procedure, abridged: as §1
For another data set, the system named is Mus musculus. Nature of the data set: Toxicity in nude mouse xenografted with human HT-29 cells assessed as adverse effect at 50 mg/kg, ip up to day 50. Format: organism-based. Particulars: in vivo. The arrangement: dose 50 mg/kg, route intraperitoneal. The procedure, abridged: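 HT-29 xenograft (1 × 10^6 cells sc) in female nude mice dosed ip once daily for 3 weeks (15 injections) in cremophor/ethanol/water (10:10:80), followed to day 50; general health checked daily by weighing and clinical examination.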

Data set [6] has as its system Jurkat. In words: Cytotoxicity against human Jurkat cells assessed as cell survival after 72 hrs by MTT assay in presence of 10% FCS. In kind it is functional, cell-based. The procedure, abridged: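 Jurkat MTT viability run in RPMI 1640 with 10% FCS, 72 h incubation with compound at 37 °C, 5% CO2; IC50 derived.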
The test system of data set [7] is Jurkat. In words: Cell cycle arrest at human Jurkat cells assessed as accumulation at sub G1 phase at 100 uM after 24 hrs by propidium iodide staining-based FACS flow cytometric analysis relative to control. In kind it is functional. The procedure, abridged: as §2
Data set [8] concerns Jurkat. In words: Cytotoxicity against human Jurkat cells assessed as cell survival after 72 hrs by MTT assay. In kind it is functional, cell-based. The procedure, abridged:
as §1

Data set [9] deals with Jurkat. In words: Reduction of sphingomyelin synthesis in fluorescent Bodipy-12-ceramide-treated human Jurkat cells administered 30 mins prior to Bodipy-12-ceramide addition measured after 72 hrs by HPLC analysis in presence of 10% FCS. Format: functional, cell-based. The procedure, abridged:
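Jurkat cells (0.75 × 10^6 cells/ml) in medium with 10% FCS received compound or vehicle (0.1% DMSO); 30 min later 0.25 μM Bodipy-12-ceramide was added. After 72 h, lipids were extracted with dichloromethane/methanol, and ceramide and sphingomyelin percentages were quantified by C18 HPLC with fluorescence detection (Ex 505, Em 530 nm). Mean ± s.d., t test versus vehicle.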

Data set [10] concerns HT-29. In words: Antitumor activity against human HT-29 cells xenografted in nude mouse assessed as tumor growth inhibition at 50 mg/kg, ip measured after 33 days. In kind it is functional, organism-based. On the set-up: dose 50 mg/kg. The procedure, abridged: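 Female nude mice 5–6 weeks old (SPF, ~22 °C, 12-h light–dark) injected sc with 1 × 10^6 HT-29 cells, randomized same day to 50 mg/kg (n=5) or vehicle cremophor/ethanol/water (10:10:80) (n=6). Once-daily ip injections for 3 weeks (15 injections), then 4 weeks follow-up; read-out was percentage of tumor-free mice over time.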

Setting [11] is: Homo sapiens, ARH-77, 72 h, read-out: IC50.
Where [12] appears, read: Homo sapiens, HT-29, 72 h, read-out: IC50.

Calls of active or inactive are those of the source. The calls are words filed in the database; no cut-off is given here.

As usually defined, the IC50 is the concentration at which inhibition is half-maximal. Regarding `CCCCC/C(=C\B1OC(C)(C)C(C)(C)O1)C(O)(c1ccccc1)C1CC1` (stereo unspecified), the IC50 in the data set on ARH-77 (setting [11]) was 10.4 µM; in the data set on HT-29 [1] (ht-29), “Not Active”.
Turning to `CCC/C(=C\B1OC(C)(C)C(C)(C)O1)C(O)c1ccccc1` (stereo unspecified), the IC50 result in the data set with ARH-77 (arh-77) was “Not Active”; in the data set on HT-29 [1] (setting [12]), above 100 µM.
In the case of `CCCCCCCC/C(=C\B1OC(C)(C)C(C)(C)O1)C(C)(O)CCCCCC` (stereo unspecified), the IC50 with ARH-77 (setting [11]) was 79.1 µM; in the data set on HT-29 [1] (setting [12]) it was above 100 µM.
On the same counts, the results for `CCCCC(C)(O)/C(=C/B1OC(C)(C)C(C)(C)O1)CCC` (stereo unspecified) are 54.6 µM and 69.6 µM.
`CCCCCCCC/C(=C\B1OC(C)(C)C(C)(C)O1)C(O)(c1ccccc1)C1CC1` (stereo unspecified): the outcome in the data set with Jurkat [2] was Active. Moreover, the IC50 in the data set on ARH-77 (setting [11]) worked out at 6.36 µM; in data set [5], 32.3 µM; in the data set with Jurkat [6] it was 84 µM; in the data set on Jurkat [8], 16.3 µM; with HT-29 [1] (setting [12]) it was 18.3 µM. Moreover, the Activity was 15.22% in the data set with Jurkat [3], “Non-toxic” in the data set with Mus musculus and “Dose-dependent effect” in the data set with Jurkat [9]. Moreover, the TGI entry in the data set with HT-29 [4] is “Active”. Moreover, the “fold change (FC)” value in the data set with Jurkat [7] was above 2. Also, in the data set on HT-29 [10], the TGI entry is “inactive”.
On to `CCCCCCC(C)(O)/C(=C/B1OC(C)(C)C(C)(C)O1)CCC` (stereo unspecified), for which the IC50 with ARH-77 (setting [11]) amounted to 33.9 µM; in the data set with HT-29 [1] (setting [12]), 57.2 µM.
For the compound `CCC/C(=C\B1OC(C)(C)C(C)(C)O1)C1(O)CCCc2ccccc21` (stereo unspecified), the IC50 worked out at 64.9 µM in the data set on ARH-77 (setting [11]) and 86.8 µM in the data set on HT-29 [1] (setting [12]).
On the same counts, the results for `CCC/C(=C\B1OC(C)(C)C(C)(C)O1)C(O)(c1ccccc1)C1CC1` (stereo unspecified) are 55.2 µM and 83.9 µM.
